Here are results for 7 molecules from article PMC2810401 (Biochemistry, 2010).

The target of assay [1] is T1, ADC β-lactamase (Acinetobacter baumannii, UniProt Q6DRA1). To be noted: obtained previously by same methodology; cited from earlier work.
Assay [2] has as its target T1, ADC β-lactamase. Briefly: ESI-MS of intact ADC incubated with inhibitors. To be noted: 14 μM ADC, 15 min, inhibitor: enzyme 20:1; error ± 3 amu. In a few lines: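 ADC-7 was expressed in E. coli BL21(DE3) from pET24a(+) with 0.2 mM IPTG at 37 °C for 4 hr. It was purified by preparative isoelectric focusing and gel-filtration FPLC. Incubations were run with and without test compound, then quenched with 0.1% TFA, desalted on C18 and kept on ice. Samples were diluted to 10 μM in 50% acetonitrile/0.1% TFA, nanospray-infused at 0.5 μl/min for 2 min on a Q-TOF, and spectra were deconvoluted.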

Assay [3] deals with T1, ADC β-lactamase. Put plainly: Ki in direct competition assays with ADC. The assay is classed as biochemical.
A further assay has as its system E. coli DH10B blaADC. To be noted: E. coli DH10B harboring blaADC; previous data; cited from earlier work.

For orientation: Ki means the dissociation constant of the complex between target and ligand, obtained from inhibition or displacement. As usually defined, the MIC is the smallest concentration in the dilution series that meets the test's criterion for growth inhibition.

Each structure is given as a SMILES string. Values after ≈ are worked out from the molar mass of the structure shown. Values joined by “and” are separate entries in the source; they are usually repeats but may differ in a detail not shown here. Equal values may be shown once. Read-outs that look alike come from different tables or passages of the source.

Regarding `O=C(O)[C@H]1/C(=C/CO)O[C@@H]2CC(=O)N21` [Clavulanate], the Ki on ADC β-lactamase [1] was 4280 µM.
As to `C[C@@H](O)[C@H]1C(=O)N2C(C(=O)O)=C(S[C@@H]3CN[C@H](CNS(N)(=O)=O)C3)[C@H](C)[C@H]12` [Doripenem], at ADC β-lactamase [2], the “Species observed in deconvoluted spectra” value was 41,058 amu and 41,015 amu; the “Δ difference from β-lactamase molecular weight” value (“Δ difference” for short) is 420 amu and 377 amu. On ADC β-lactamase [3], this molecule yielded a Ki of 12.2 ± 0.4 µM.
On to `C[C@@H](O)[C@H]1C(=O)N2C(C(=O)O)=C(S[C@@H]3CN[C@H](C(=O)Nc4cccc(C(=O)O)c4)C3)[C@H](C)[C@H]12` [Ertapenem], for which, in the assay on E. coli DH10B blaADC, the MIC is 0.06 mg/L (≈ 0.126 µM). Also, at ADC β-lactamase [2], the “Species observed in deconvoluted spectra” value was 41,069 amu and 41,112 amu; the “Δ difference” value was 431 amu and 474 amu. The molecule further came in with a Ki on ADC β-lactamase [3] of 5.8 ± 0.2 µM.
Take `C[C@@H](O)[C@H]1C(=O)N2C(C(=O)O)=C(SCCN=CN)C[C@H]12` [Imipenem]: on ADC β-lactamase [2], the “Species observed in deconvoluted spectra” value was 40,936 amu and 40,893 amu; the “Δ difference” value is 298 amu and 255 amu. For the same molecule, affinity on ADC β-lactamase [3] was put at a Ki of 1.3 ± 0.1 µM.
For the molecule `C[C@@H](O)[C@H]1C(=O)N2C(C(=O)O)=C(S[C@@H]3CN[C@H](C(=O)N(C)C)C3)[C@H](C)[C@H]12` [Meropenem], the MIC in the assay on E. coli DH10B blaADC was 0.06 mg/L (≈ 0.156 µM). For the same molecule, at ADC β-lactamase [2], the “Species observed in deconvoluted spectra” value was 41,021 amu and 40,979 amu; the “Δ difference” value is 383 amu and 341 amu. The same molecule registered a Ki at ADC β-lactamase [3] of 19 ± 2 µM.
Take `CC1(C)[C@H](C(=O)O)N2C(=O)C[C@H]2S1(=O)=O` [Sulbactam]: at ADC β-lactamase [1], the Ki is 109 ± 3 µM.
As to `C[C@]1(Cn2ccnn2)[C@H](C(=O)O)N2C(=O)C[C@H]2S1(=O)=O` [Tazobactam], on ADC β-lactamase [1], the Ki is 91 ± 21 µM.
